Calls of active or inactive are those of the source. The rule behind the calls is not given here.
Legend:
[1] = test system: Rattus norvegicus; assay: Central dopamine receptor stimulating activity in Sprague-Dawley rat assessed as reduction in DOPA accumulation in striatum of brain at 2 umol/kg, sc by spectrophotometric method; assay type: functional
Procedure, shortened: (§1)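 Male Sprague-Dawley rats (200-350 g), reserpinized. Compounds dissolved in saline immediately before use, neutral pH, 10 mL/kg, given sc over a dose range. Aromatic-L-amino-acid decarboxylase inhibited (100 mg/kg). Dopa and 5-HTP accumulation measured spectrophotometrically in striatum, limbic forebrain and remaining hemispheral portions. ED50 = dose giving 50% of maximal reduction versus control portions, estimated from dose-response curves. Experiments run 9–12 a.m.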

[2] = test system: Rattus norvegicus; assay: Central dopamine receptor stimulating activity in reserpenized Sprague-Dawley rat assessed as latency period of motor activity at 2 umol/kg, sc measured 6 hrs post-reserpine challenge by motility meter analysis; assay type: functional
Procedure, shortened: (§2)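 Male Sprague-Dawley rats (200-350 g) given reserpine 10 mg/kg ip 6 h before testing. Drug in saline, 2 µmol/kg sc in the neck. Rats then placed singly in photocell motility meters. Counts recorded per 5-min period until effect ceased (<10 counts/5 min), giving duration and AUC. Means of four to six recordings. Testing 1–6 p.m.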

[3] = test system: Rattus norvegicus; assay: Central dopamine receptor stimulating activity in reserpenized Sprague-Dawley rat assessed as duration of action of motor activity at 2 umol/kg, sc measured 6 hrs post-reserpine challenge by motility meter analysis; assay type: functional; procedure, shortened: as §2
[4] = test system: Rattus norvegicus; assay: Central dopamine receptor stimulating activity in Sprague-Dawley rat assessed as reduction in DOPA accumulation in limbic region of brain at 2 umol/kg, sc by spectrophotometric method; assay type: functional; settings: Limbic system; procedure, shortened: as §1
[5] = test system: Rattus norvegicus; assay: Central serotonin receptor stimulating activity in Sprague-Dawley rat assessed as reduction in 5-HTP accumulation in striatum of brain at 2 umol/kg, sc by spectrophotometric method; assay type: functional, organism-based; procedure, shortened: as §1
[6] = test system: Rattus norvegicus; assay: Central noradrenaline receptor stimulating activity in Sprague-Dawley rat assessed as reduction in DOPA accumulation in hemispheral portion of cerebrum at 2 umol/kg, sc by spectrophotometric method; assay type: functional, organism-based; procedure, shortened: as §1
[7] = test system: Rattus norvegicus; assay: Central serotonin receptor stimulating activity in Sprague-Dawley rat assessed as reduction in 5-HTP accumulation in limbic region of brain at 2 umol/kg, sc by spectrophotometric method; assay type: functional, organism-based; settings: Limbic system; procedure, shortened: as §1
[8] = test system: Rattus norvegicus; assay: Toxicity in sc dosed Sprague-Dawley rat assessed as gross behaviour at ED50; assay type: organism-based; settings: in vivo
[9] = test system: Rattus norvegicus; assay: Central dopamine receptor stimulating activity in reserpenized Sprague-Dawley rat assessed as duration of action of motor activity at 20 umol/kg, po administered via stomach tube measured 6 hrs post-reserpine challenge by motility meter analysis; assay type: functional
Procedure, shortened: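 Male Sprague-Dawley rats (200-350 g) given reserpine 10 mg/kg ip 6 h before testing. Drug in saline, 20 µmol/kg po by stomach tube. Rats then placed singly in photocell motility meters. Counts recorded per 5-min period until effect ceased (<10 counts/5 min) to give duration of action. Testing 1–6 p.m.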

[10] = test system: Rattus norvegicus; assay: Central serotonin receptor stimulating activity in Sprague-Dawley rat assessed as reduction in 5-HTP accumulation in hemispheral portion of cerebrum at 2 umol/kg, sc by spectrophotometric method; assay type: functional, organism-based; procedure, shortened: as §1

Row | SMILES | ED50 [1] [µmol/kg] | Time [2] [min] | Time [3] [min] | ED50 [4] [µmol/kg] | Activity [5] | Activity [6] | Activity [7] | Activity [8] | Time [9] [min] | Activity [10]
1 | Br.CCCCN(CC)C1CCc2c(O)cccc2C1 (stereo not drawn) | 0.035 | 0 | 118 | 0.03 | inactive | inactive | inactive | Non-toxic | 63 | inactive
2 | Br.CCCN(CCC)C1CCc2c(O)cccc2C1 (stereo not drawn) | 0.009 | 0 | 127 | 0.011 | inactive | inactive | inactive | Non-toxic | 121 | inactive
3 | Br.CCCN(CC)C1CCc2c(O)cccc2C1 (stereo not drawn) | 0.017 | 0 | 82 | 0.024 | inactive | inactive | inactive | Non-toxic | 40 | inactive
4 | CN1CCc2cccc3c2[C@H]1Cc1ccc(O)c(O)c1-3 [APOMORPHINE] | 0.22 | 0 | 60 | 0.19 |  |  |  |  | 33 | 
5 | Br.CCN(CC)C1CCc2c(O)cccc2C1 (stereo not drawn) | 0.071 | 0 | 54 | 0.077 | inactive | inactive | inactive | Non-toxic |  | inactive
6 | CCCCN(CC)C1CCc2c(cccc2OC)C1.Cl (stereo not drawn) | 0.079 | 16 | 140 | 0.068 | inactive | inactive | inactive | Non-toxic |  | inactive
7 | CCCCN(CCC)C1CCc2c(cccc2OC)C1.Cl (stereo not drawn) | 0.036 | 14 | 106 | 0.04 | inactive | inactive | inactive | Non-toxic |  | inactive
8 | CCCN(CCC)C1CCc2c(cccc2OC)C1.Cl (stereo not drawn) | 0.018 | 15 | 122 | 0.013 | inactive | inactive | inactive | Non-toxic |  | inactive
9 | Br.CCCCN(CCC)C1CCc2c(O)cccc2C1 (stereo not drawn) | 0.014 | 0 | 158 | 0.011 | inactive | inactive | inactive | Non-toxic | 117 | inactive
10 | Br.CCCN(C)C1CCc2c(O)cccc2C1 (stereo not drawn) | 0.029 | 0 | 73 | 0.023 | inactive | inactive | inactive | Non-toxic |  | inactive
11 | CCCN(CC)C1CCc2c(cccc2OC)C1.Cl (stereo not drawn) | 0.062 | 13 | 96 | 0.065 | inactive | inactive | inactive | Non-toxic |  | inactive
12 | CCCN(C)C1CCc2c(cccc2OC)C1.Cl (stereo not drawn) | 0.096 | 15 | 69 | 0.12 | inactive | inactive | inactive | Non-toxic |  | inactive
